# Assay results as given in PubChem BioAssay.
# Activity calls are given as the source filed them.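 How the source made its calls, unless noted: active means fluorescence slope higher than the sample average by over 3 SD (cut at about -0.22 in these data, passing the limit was not always enough); inactive means the rest.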
# Assays:
# [1] = inhibitors of TNFa-induced NFkB p65 translocation, primary screen, imaging, HUVEC, MLSMR starter and 10KST1 sets (AID 438;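 active means inhibition above 20% together with a positive visual image hit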;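 further: compound added about 3h40 before a 20 min TNFalpha stimulation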;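 on inhibition: signal is the nuclear over cytoplasmic p65 intensity ratio per well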); settings: HUVEC TNFa-induced p65 nuclear translocation; cell count: measured here: nuclei count (cytotoxicity indicator), at 2.08 µM; inhibition: at 2 µM, stronger effect = higher value, 0% TNFa-plus-vehicle, 100% no-TNFa wells
# [2] = reduction of polyQ htt aggregates in cells – imaging, exon1htt(103Q)mCFP cells, high-content imaging, primary screen (AID 483;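 active means visual image review flags a hit and inhibition of aggregation exceeds 20%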;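 further: compound exposure lasted 3 days before fixation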;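 on nuclei count: percent of the per-plate median nuclei count of sample wells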); settings: exon1htt(103Q)mCFP cell line, aggregate imaging, at 2 µM; inhibition of aggregation: stronger effect = higher value; nuclei count: measured here: cell count, toxicity
# [3] = endothelial E-selectin expression blockers – imaging, HUVEC, immunofluorescence, MLSMR starter and 10KST1 sets, primary screen (AID 487;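 active means visually confirmed hit in the image check and inhibition above 20%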;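 on inhibition: signal is fraction of cell area covered by stained E-selectin grains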;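 on nuclei count: 100% = median nuclei count of all wells on the same plate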); settings: HUVEC TNFalpha-induced E-selectin immunofluorescence imaging, at 2 µM; inhibition: stronger effect = higher value; nuclei count: measured here: cell number, toxicity
# [4] = target: Voltage-gated potassium channel subunit beta-2 (Rattus norvegicus) (UniProt P62483); test: inhibitors of rat Kvbeta2 reductase activity – biochemical, NADPH fluorescence, primary screen (AID 622); settings: recombinant KvBeta, 4-cyanobenzaldehyde reduction, at 10 µM, stronger effect = higher value;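 further: slope of raw intensity against log time taken from 70 to 1610 s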
# [5] = target: Voltage-gated potassium channel subunit beta-2 (Rattus norvegicus) (UniProt P62483); test: enhancers of rat Kvbeta2 NADPH turnover – biochemical, NADPH fluorescence, primary screen (AID 623;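 active means NADPH fluorescence slope more negative than the mean of all samples by about 3 SD, 99.7% confidence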;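 further: fluorescence intensity change per second fitted from 20 to 320 s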); settings: Recombinant KvBeta, NADPH fluorescence decrease slope, 10 min; at 10 µM; stronger effect = lower value
# [6] = target: Alpha-2C adrenergic receptor (Homo sapiens) (UniProt P18825); test: compounds altering alpha2C-coupled GIRK flux – cell-based, HEK293 alpha2C/GIRK1/2, thallium flux, primary screen (AID 624;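 active means fluorescence slope after compound addition differing from the mean of all screened samples at 99.7% confidence, in either direction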;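 further: slope of fluorescence ratio to pre-addition baseline per second over 15 to 24 s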); settings: thallium flux BTC fluorescence, at 10 µM, actives lie on both sides
# [7] = inhibitors of larval lipid processing in zebrafish, primary screen, whole organism, PED6 fluorescence, gall bladder and intestine (AID 686;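 active means a full or partial loss of lipid-probe fluorescence in the fish gall bladder, intestine or both, judged by eye; inactive means no fluorescence loss, or compound toxic to the fish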;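 further: larvae 5 to 7 days old with five fish per well; signal comes from phospholipase A2 cleavage of quenched PED6 carried via bile; overnight exposure to compound and PED6 before scoring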); settings: Zebrafish larvae PED6 lipid processing, fluorescence scoring; screened at 20 µM (by protocol)
# Method in brief: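 Also added: quenched phospholipase substrate PED6, 100 nM final, ingested by larvae; System: zebrafish larvae, 5-7 d; Quantity: 5 larvae per well; Compound: 20 µM single dose; Schedule: overnight compound and PED6 incubation; Read-out: visual per-well fluorescence inhibition score; Measured by: By-eye fluorescence microscopy; Medium: E3.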
# [8] = blockers of RIG-like receptor reporter activation – cell-based, Sendai virus stimulus, luciferase, 10K MLSCN set, TLR/RLR signaling modifier project, primary screen (AID 602276;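 active means inhibition at or above 50% at 10 µM; inactive means inhibition below 50%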;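 further: firefly luciferase from ISG56 promoter only with Renilla not read in this screen; 0% = Sendai virus plus DMSO and 100% = medium plus DMSO without virus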); settings: HEK293 RL24 IRF3 luciferase reporter, at 10 µM, stronger effect = higher value
# [9] = TLR3 IRF3 reporter activation blockers – cell-based, poly I:C stimulus, luciferase, 10K MLSCN set, primary screen (AID 602277;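 active means inhibition of the reporter signal at or above 50%; inactive means inhibition below 50%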); settings: HEK293-TLR3 RL24 IRF3 luciferase reporter, at 10 µM, stronger effect = higher value
# Alpha-2C adrenergic receptor (Homo sapiens), sequence (P18825 whole entry, looked up): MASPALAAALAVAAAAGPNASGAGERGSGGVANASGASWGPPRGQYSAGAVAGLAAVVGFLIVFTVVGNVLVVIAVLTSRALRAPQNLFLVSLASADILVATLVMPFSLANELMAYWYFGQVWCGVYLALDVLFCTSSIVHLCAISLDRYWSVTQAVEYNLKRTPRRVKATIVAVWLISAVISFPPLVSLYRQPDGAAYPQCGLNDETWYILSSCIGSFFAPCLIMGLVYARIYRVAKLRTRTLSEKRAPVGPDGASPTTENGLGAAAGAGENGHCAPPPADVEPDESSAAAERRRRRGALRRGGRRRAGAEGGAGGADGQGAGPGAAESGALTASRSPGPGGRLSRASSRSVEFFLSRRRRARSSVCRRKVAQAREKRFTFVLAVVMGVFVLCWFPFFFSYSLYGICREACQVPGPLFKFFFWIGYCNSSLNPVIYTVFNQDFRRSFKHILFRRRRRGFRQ
# Voltage-gated potassium channel subunit beta-2 (Rattus norvegicus), sequence (P62483 whole entry, looked up): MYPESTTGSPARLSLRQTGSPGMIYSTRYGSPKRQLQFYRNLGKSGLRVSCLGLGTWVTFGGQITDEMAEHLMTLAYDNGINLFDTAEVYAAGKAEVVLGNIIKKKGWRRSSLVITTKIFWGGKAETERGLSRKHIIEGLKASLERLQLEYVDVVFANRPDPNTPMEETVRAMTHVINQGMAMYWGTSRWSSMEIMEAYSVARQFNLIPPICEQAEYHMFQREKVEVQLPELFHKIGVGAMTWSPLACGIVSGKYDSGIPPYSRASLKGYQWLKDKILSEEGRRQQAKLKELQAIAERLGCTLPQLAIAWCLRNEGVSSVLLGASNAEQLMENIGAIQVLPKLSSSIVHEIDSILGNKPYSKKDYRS
compound,measurement,setting,value
CCCC(OC(=O)CN1C(=O)COc2ccccc21)C(=O)NC1CCCC1 (configuration not stated),cell count,[1],637
same,inhibition,[1],5.5% (inactive)
same,inhibition of aggregation,[2],1.5% (inactive)
same,nuclei count,[2],129%
same,inhibition,[3],-88% (inactive)
same,nuclei count,[3],106%
same,fluorescence slope,[4],-0.434 (inactive)
same,NADPH fluorescence slope,[5],-1.6e-05 (inactive)
same,slope,[6],0.00522 (inactive)
same,outcome,[7],inactive
same,inhibition,[8],20.6% (inactive)
same,inhibition,[9],23.6% (inactive)
O=C1OCCC1Sc1ncnc2sccc12 (configuration not stated),cell count,[1],498
same,inhibition,[1],-6.8% (inactive)
same,inhibition of aggregation,[2],-0.5% (inactive)
same,nuclei count,[2],125%
same,inhibition,[3],-1.7% (inactive)
same,nuclei count,[3],110%
same,fluorescence slope,[4],-0.376 (inactive)
same,NADPH fluorescence slope,[5],-7.9e-05 (inactive)
same,slope,[6],0.00502 (inactive)
same,outcome,[7],inactive
same,inhibition,[8],9.26% (inactive)
same,inhibition,[9],12.3% (inactive)
COc1ccc(C)cc1-n1nnnc1SC/C(O)=C(\C#N)c1nc2ccccc2[nH]1,cell count,[1],614
same,inhibition,[1],5.1% (inactive)
same,inhibition of aggregation,[2],-491% (inactive)
same,nuclei count,[2],42.2%
same,inhibition,[3],-42.5% (inactive)
same,nuclei count,[3],104%
same,fluorescence slope,[4],-0.431 (inactive)
same,NADPH fluorescence slope,[5],-3.4e-05 (inactive)
same,slope,[6],0.00627 (inactive)
same,outcome,[7],active; weak signal in gallbladder only
same,inhibition,[8],15.6% (inactive)
same,inhibition,[9],27% (inactive)
O=C(COc1ccc(F)cc1)Nc1ccc(-n2cnnn2)cc1,cell count,[1],568
same,inhibition,[1],1.1% (inactive)
same,inhibition of aggregation,[2],34.2% (inactive)
same,nuclei count,[2],90.5%
same,inhibition,[3],52.5% (inactive)
same,nuclei count,[3],62.3%
same,fluorescence slope,[4],-0.409 (inactive)
same,NADPH fluorescence slope,[5],-0.000109 (inactive)
same,slope,[6],0.00564 (inactive)
same,outcome,[7],inactive
same,inhibition,[8],8.39% (inactive)
same,inhibition,[9],1.26% (inactive)
O=C(CN(c1ccc(F)cc1)S(=O)(=O)c1ccc2c(c1)OCCO2)Nc1cccnc1,cell count,[1],757
same,inhibition,[1],1.6% (inactive)
same,inhibition of aggregation,[2],7% (inactive)
same,nuclei count,[2],93.5%
same,inhibition,[3],-19.1% (inactive)
same,nuclei count,[3],111%
same,fluorescence slope,[4],-0.453 (inactive)
same,NADPH fluorescence slope,[5],-4.5e-05 (inactive)
same,slope,[6],0.00513 (inactive)
same,outcome,[7],inactive
same,inhibition,[8],7.14% (inactive)
same,inhibition,[9],18.5% (inactive)
COc1cccc(NC(=O)N2CCCC2C(=O)Nc2ccc3c(c2)OCO3)c1 (configuration not stated),cell count,[1],649
same,inhibition,[1],5.8% (inactive)
same,inhibition of aggregation,[2],-11.8% (inactive)
same,nuclei count,[2],57.5%
same,inhibition,[3],-117% (inactive)
same,nuclei count,[3],106%
same,fluorescence slope,[4],-0.351 (inactive)
same,NADPH fluorescence slope,[5],-6.1e-05 (inactive)
same,slope,[6],0.00477 (inactive)
same,outcome,[7],inactive
same,inhibition,[8],13.7% (inactive)
same,inhibition,[9],18.8% (inactive)
NS(=O)(=O)c1ccc(NC(=O)CSc2nnc(Cc3cccs3)n2-c2ccccc2)cc1,cell count,[1],253
same,inhibition,[1],-10.8% (inactive)
same,inhibition of aggregation,[2],7.5% (inactive)
same,nuclei count,[2],73.5%
same,inhibition,[3],-24.9% (inactive)
same,nuclei count,[3],100%
same,fluorescence slope,[4],-0.45 (inactive)
same,NADPH fluorescence slope,[5],-4.3e-05 (inactive)
same,slope,[6],0.00519 (inactive)
same,outcome,[7],inactive
same,inhibition,[8],17.4% (inactive)
same,inhibition,[9],21.4% (inactive)
CC(Sc1n[nH]c(=O)[nH]c1=O)C(=O)OCc1ccccc1 (configuration not stated),cell count,[1],281
same,inhibition,[1],-2.5% (inactive)
same,inhibition of aggregation,[2],10.6% (inactive)
same,nuclei count,[2],89.4%
same,inhibition,[3],-83.4% (inactive)
same,nuclei count,[3],116%
same,fluorescence slope,[4],-0.305 (inactive)
same,NADPH fluorescence slope,[5],-2.2e-05 (inactive)
same,slope,[6],0.00608 (inactive)
same,outcome,[7],inactive
same,inhibition,[8],14.4% (inactive)
same,inhibition,[9],10.9% (inactive)
CCN1CCN(c2nc3c(c(=O)n(C)c(=O)n3C)n2Cc2cccc3ccccc23)CC1,cell count,[1],471
same,inhibition,[1],-6% (inactive)
same,inhibition of aggregation,[2],14.8% (inactive)
same,nuclei count,[2],85.1%
same,inhibition,[3],35.5% (inactive)
same,nuclei count,[3],80.6%
same,fluorescence slope,[4],-0.46 (inactive)
same,NADPH fluorescence slope,[5],-5.6e-05 (inactive)
same,slope,[6],0.00535 (inactive)
same,outcome,[7],inactive
same,inhibition,[8],12.4% (inactive)
same,inhibition,[9],18.7% (inactive)
COc1ccc(Br)cc1-c1noc(-c2ccccc2)n1,cell count,[1],357
same,inhibition,[1],3% (inactive)
same,inhibition of aggregation,[2],-25.4% (inactive)
same,nuclei count,[2],102%
same,inhibition,[3],-51.1% (inactive)
same,nuclei count,[3],109%
same,fluorescence slope,[4],-0.371 (inactive)
same,NADPH fluorescence slope,[5],-6.1e-05 (inactive)
same,slope,[6],0.00662 (inactive)
same,outcome,[7],inactive
same,inhibition,[8],13.4% (inactive)
same,inhibition,[9],99.2% (active)
Cc1csc(NC(=O)Nc2cccc(Cl)c2)n1,cell count,[1],506
same,inhibition,[1],1.8% (inactive)
same,inhibition of aggregation,[2],-3.3% (inactive)
same,nuclei count,[2],97.5%
same,inhibition,[3],-98.3% (inactive)
same,nuclei count,[3],113%
same,fluorescence slope,[4],-0.373 (inactive)
same,NADPH fluorescence slope,[5],-3.7e-05 (inactive)
same,slope,[6],0.00525 (inactive)
same,outcome,[7],active; weak signal in gallbladder only
same,inhibition,[8],-37.7% (inactive)
same,inhibition,[9],-119% (inactive)
